High-throughput results as filed in PubChem BioAssay.
Pf gamet viab = inhibitors of late stage P. falciparum gametocyte viability; P. falciparum stage V gametocytes, ATP luminescence, 24 h; inhibition, % at 10.9 µM; 150,000 tested, 0.065% active; AID 743093;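 active = inhibition above the mean plus 3 SD of compounds within the control limits, set per campaign, cut at about 38% in these data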
APP 5'UTR act = activates APP 5'UTR luciferase reporter | SH-SY5Y APP 5'UTR luciferase reporter, luminescence; zero percent = DMSO vehicle wells | activation, % at 2 µM | 190,000 tested, 1% active;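 active = activation above a set limit, based on mean plus 3 SD of controls, cut at about 140% in these data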
NF-kB neuron act = NF-kB expression increase, human neuronal cells. NF-kB reporter expression; stronger effect = higher value. fold change at 12.5 µM. 190,000 tested, 1.6% active. AID 1239; in the data active = fold change above about 3.3
FLuc act counter = firefly luciferase counter-screen for stimulation assays; activation factor at 10 µM; 200,000 tested, under 10 active; ATPlite luciferase biochemical, luminescence, 10 min; 0 = ATP-free wells, 1 = DMSO control; P08659;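 active = luciferase activation factor, scaled between plate controls, of at least 2 with compound at 10 µM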
Target sequence (P08659 whole entry, looked up): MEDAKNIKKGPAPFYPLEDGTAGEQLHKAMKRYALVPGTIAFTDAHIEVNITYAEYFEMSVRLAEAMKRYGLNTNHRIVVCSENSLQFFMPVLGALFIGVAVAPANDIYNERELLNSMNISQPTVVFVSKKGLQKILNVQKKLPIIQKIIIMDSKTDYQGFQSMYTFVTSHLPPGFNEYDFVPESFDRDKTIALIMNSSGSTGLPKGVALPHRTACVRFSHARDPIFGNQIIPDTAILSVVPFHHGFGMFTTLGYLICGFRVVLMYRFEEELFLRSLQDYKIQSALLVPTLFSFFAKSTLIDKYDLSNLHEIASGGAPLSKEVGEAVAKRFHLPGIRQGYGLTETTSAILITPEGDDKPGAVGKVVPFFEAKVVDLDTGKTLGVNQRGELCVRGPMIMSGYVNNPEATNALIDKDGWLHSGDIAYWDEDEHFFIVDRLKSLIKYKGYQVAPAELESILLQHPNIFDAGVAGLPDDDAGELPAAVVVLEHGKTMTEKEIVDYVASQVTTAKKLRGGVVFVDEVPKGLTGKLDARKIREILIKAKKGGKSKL
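System: Luciferase/luciferin detection reagent, cell-free biochemical luciferase assay | Medium: PBS buffer for ATP | Dosing: Test compounds dosed from 2 mM stocks in 100% DMSO | Timing: 10 min at ambient temperature | Signal: Luminescence measurement of luciferase light output | Evaluation: Luciferase activation, seen as luminescence increase over controls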
FLuc inhib CS = inhibits firefly luciferase, flagging false hits in luciferase inhibition screens | P08659 | ATPLite firefly luciferase biochemical luminescence, 10 min | inhibition, % at 10 µM | 200,000 tested, 1.5% active | AID 1006;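 active = inhibition above about 50% when tested at 10 µM, limit read from the data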
STAT1 act = increases IFN-gamma driven STAT1 reporter signal | NIH 3T3 STAT1-luciferase reporter, luminescence; 100% = IFN-gamma alone, no compound | activation (% of control), % at 5.5 µM | 200,000 tested, 2.6% active;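 active = activation above the screen-wide mean activation plus 3 SD, cut at about 130% in these data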
Numbers stand for hits; i = inactive; nt = no result given. Most compounds without a hit are left out; they make up all but 3.5% or so of the library.

SMILES	Pf gamet viab	APP 5'UTR act	NF-kB neuron act	FLuc act counter	FLuc inhib CS	STAT1 act
COc1ccc(/C=C/C(=O)c2ccccn2)cc1	i	i	i	i	96	i
Cc1cc(C)c(C#N)c(SCC(=O)C2CC2)n1	i	nt	nt	nt	nt	nt
Cc1ccc(C(=O)CSc2ncnc3ccccc23)o1	i	i	i	i	i	159
CC(C)c1ccc(NC(=O)c2cccc(Br)c2)cc1	nt	i	i	i	i	140
c1ccc(-c2noc(-c3ccncc3)n2)nc1	nt	i	i	i	i	i
Cn1c(=NC(=O)C2CCCCC2)sc2cc([N+](=O)[O-])ccc21	i	i	i	i	i	i
c1ccc(-c2noc(-c3cccc4ccccc34)n2)cc1	nt	i	6.14	i	i	141.6
Nc1nc2ccc(O)cc2s1	i	i	i	i	i	i
COc1cccc(-c2nc(-c3ccccn3)no2)c1	i	i	i	i	93	i
CCOC(=O)C1CCCN(CC(=O)Nc2nc(-c3ccccc3)cs2)C1 (configuration not stated)	i	nt	nt	nt	nt	nt
CCOC(=O)C1(Cc2cccc(F)c2)CCN(C(=O)c2cnc(C)cn2)CC1	i	i	i	i	i	i
O=C(NCc1ccccc1)c1cnc2n(c1=O)CCS2	nt	i	i	i	i	i
Cc1cc(C)c2c(N)c(-c3nc4ccccc4[nH]3)sc2n1	nt	142	i	i	i	i
COc1cc(-c2cc(=O)c3ccccc3o2)ccc1O	nt	i	i	i	i	134
O=C(Cc1ccc(Br)cc1)c1ccc(O)cc1O	nt	i	i	i	i	130
COc1cc(/C=N/NC(=S)Nc2cccc(C(=O)O)c2)ccc1O	i	i	i	i	i	i
O=C(NCc1cccnc1)c1ccc([N+](=O)[O-])o1	i	i	5.3	i	i	i
CC(C)(O)c1cc(=O)sc2nc3ccccc3n12	nt	i	3.6	i	i	134
Cc1ccc(NC(=O)N/C=C/c2ccco2)c(C)c1	i	i	5.2	i	i	i
COc1cc2c(cc1OC)CN(C1CCC(C(C)(C)C)CC1)CC2 (configuration not stated)	i	nt	nt	nt	nt	nt
Cc1cc(C)c(C(=O)Cn2nc(C(=O)O)c3ccccc3c2=O)cc1C	i	nt	nt	nt	nt	nt
NNC(=O)C1SCCN1S(=O)(=O)c1ccc(Cl)cc1 (configuration not stated)	i	nt	nt	nt	nt	nt
CC(=O)Nc1ccc(NC(=O)/C=C/c2ccc3c(c2)OCO3)cc1	i	i	i	i	i	i
Cc1nc(SCc2ccccc2)nc2c1CCC2	i	i	i	i	i	148
Cc1ccc(NC(=O)N/C=C/c2ccco2)cc1C	i	i	i	i	i	i
SMILES	Pf gamet viab	APP 5'UTR act	NF-kB neuron act	FLuc act counter	FLuc inhib CS	STAT1 act
COc1cc(NC(=O)CCCOc2ccc(Cl)cc2Cl)c(C(=O)O)cc1OC	i	nt	nt	nt	nt	nt
O=C(c1ccc(-c2nc3ccccc3s2)s1)N1CCOCC1	i	i	i	i	96.0	i
C#CCN1N=C(c2ccc(C)cc2)CSC1=O	i	nt	nt	nt	nt	nt
COc1ccc(C(C)=O)cc1CS(=O)(=O)CC(=O)O	i	i	i	i	i	i
Cc1ccc(CSc2ncnc3ccccc23)cc1	i	i	i	i	i	i
O=C1c2ccccc2CN1CCSC(=S)N1CCSCC1	nt	i	i	i	i	134
CCOc1ccc(N=Nc2c(=O)[nH]n3c(=O)cc(C)[nH]c23)cc1	nt	i	i	i	64	i
CCOC(=O)/C(C#N)=N\Nc1ccc(S(=O)(=O)Nc2nc(C)cc(C)n2)cc1	i	i	i	i	i	i
Fc1ccc(-n2nnc(-c3cccnc3Cl)n2)cc1	nt	149	5.8	i	66	144
Brc1ccccc1-c1nnc(SCc2nc3ccccc3s2)o1	i	i	i	i	i	136
CCOc1cc(Br)c(C(C)NC(=O)c2cccnc2)cc1OCC (configuration not stated)	i	nt	nt	nt	nt	nt
Cc1[nH]n(-c2ccccc2)c(=O)c1C=NC1CCCCCC1	nt	i	i	i	i	i
CCOc1ccc2c(c1)sc(=NC(=O)C1CC1)n2C	i	i	i	i	i	150
